A short description of data set [1]: Cytoprotective activity against amyloid beta-induced oxidative stress in mouse Neuro2a cells assessed as cell viability at 250 uM after 6 hrs by MTT assay. The data set is classed as functional. Conditions: N2a, read-out: Activity; call rule not given here. The gist of the method:
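Murine Neuro-2A cells in DMEM with 10% FBS and penicillin-streptomycin, 37°C, 5% CO2; trypsinized ≤1 min, seeded 2,000–4,000 cells/mL, 6 h. Then added 10 μL of 250 μM compound (stock), 15 μL of 833 μM Aβ 25–35 (stock), and MTT (5 mg/mL); 6 h, then SDS/DMF extraction buffer 6 h at 37°C in dark; A570 as percent of unstressed control.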

Data set [2] in a line: Antioxidant activity assessed as DPPH radical scavenging activity by measuring remaining DPPH level at 20 uM after 30 mins by plate reader analysis. Conditions: 0.5 h. The class given is physicochemical. The gist of the method:
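DPPH (0.2 mM in ethanol, 50 μL freshly prepared) mixed with 150 μL test compound in ethanol, 5–50 μM range; 30 min at room temperature in dark; loss of absorbance at 517 nm read. Scavenging activity = (1 − A_test/A_control) × 100%, control lacking scavenger; reported activity taken at 20 µM compound.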
A general note: Loss of DPPH colour is used to gauge radical scavenging.

For data set [3], the target named is Xanthine dehydrogenase/oxidase (Bos taurus, UniProt P80457). Nature of the data set: Inhibition of bovine xanthine oxidase assessed as conversion of xanthine to uric acid by spectroscopic analysis. The gist of the method: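 XO suspended in 20 mM phosphate pH 7.5, added to xanthine (final 46 μM; final enzyme 39 μg/mL); uric acid formation followed at 295 nm for 5 min. Eleven inhibitor concentrations bracketing the IC50; rates by linear regression of absorbance vs time, fitted to a three-parameter logistic to give IC50.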

The structures appear in SMILES notation.

The values below come from ChEMBL document CHEMBL3751756, “Hydroxylated chalcones with dual properties: Xanthine oxidase inhibitors and radical scavengers” (Bioorg Med Chem, 2016).

As usually defined, the IC50 is the concentration needed to halve the response being measured.

Chain of Xanthine dehydrogenase/oxidase (P80457 whole entry): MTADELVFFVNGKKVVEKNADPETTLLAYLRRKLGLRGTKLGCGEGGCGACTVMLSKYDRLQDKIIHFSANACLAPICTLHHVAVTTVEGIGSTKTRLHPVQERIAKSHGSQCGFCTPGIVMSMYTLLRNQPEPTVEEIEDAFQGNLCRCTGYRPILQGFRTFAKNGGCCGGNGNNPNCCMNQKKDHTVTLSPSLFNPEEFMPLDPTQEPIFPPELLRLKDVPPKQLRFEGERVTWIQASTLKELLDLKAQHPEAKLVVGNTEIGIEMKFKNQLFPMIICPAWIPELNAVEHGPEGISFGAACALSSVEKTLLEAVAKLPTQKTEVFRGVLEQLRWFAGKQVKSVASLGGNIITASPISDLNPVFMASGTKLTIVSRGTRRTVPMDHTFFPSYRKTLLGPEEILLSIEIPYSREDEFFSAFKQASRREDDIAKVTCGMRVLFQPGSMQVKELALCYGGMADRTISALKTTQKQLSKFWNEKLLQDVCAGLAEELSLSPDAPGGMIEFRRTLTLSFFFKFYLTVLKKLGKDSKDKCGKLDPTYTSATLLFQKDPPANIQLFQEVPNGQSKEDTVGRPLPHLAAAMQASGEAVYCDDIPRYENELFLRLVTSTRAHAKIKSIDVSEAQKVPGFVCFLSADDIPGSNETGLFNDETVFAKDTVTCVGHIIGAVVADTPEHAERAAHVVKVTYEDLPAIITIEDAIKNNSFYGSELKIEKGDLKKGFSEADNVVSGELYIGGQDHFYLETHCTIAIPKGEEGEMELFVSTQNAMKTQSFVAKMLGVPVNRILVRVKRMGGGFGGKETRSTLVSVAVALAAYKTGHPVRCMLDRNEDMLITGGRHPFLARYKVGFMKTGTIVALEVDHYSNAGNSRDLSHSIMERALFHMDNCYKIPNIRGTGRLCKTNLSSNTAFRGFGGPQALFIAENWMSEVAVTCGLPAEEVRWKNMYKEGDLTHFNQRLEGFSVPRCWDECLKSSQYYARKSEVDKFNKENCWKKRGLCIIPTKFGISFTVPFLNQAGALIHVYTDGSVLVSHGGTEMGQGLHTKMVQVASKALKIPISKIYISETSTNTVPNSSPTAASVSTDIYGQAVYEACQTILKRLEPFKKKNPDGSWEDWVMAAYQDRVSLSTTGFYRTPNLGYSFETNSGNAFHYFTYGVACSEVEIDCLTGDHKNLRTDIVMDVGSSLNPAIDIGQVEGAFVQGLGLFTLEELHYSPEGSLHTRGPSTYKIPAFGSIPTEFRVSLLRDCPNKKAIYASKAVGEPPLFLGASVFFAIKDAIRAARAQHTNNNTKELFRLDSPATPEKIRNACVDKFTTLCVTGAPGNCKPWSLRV

Take `O=C(/C=C/c1cccc(O)c1)c1ccc(O)cc1O`: in data set [1], the viability at 250 µM came out at 6.9%. Moreover, in data set [2], the Activity is reported as 0.5%. Moreover, in data set [3] (read-out: IC50), the IC50 is 27 µM.

On to `O=C(/C=C/c1ccc(O)c(O)c1)c1cc(O)ccc1O`, for which, in data set [1], the viability at 250 µM stood at 46%. Further, the Activity in data set [2] worked out at 91%. The IC50 in data set [3] (read-out: IC50) was 17 µM.

In the case of `O=C(/C=C/c1ccc(O)c(O)c1)c1cccc(O)c1`, the viability at 250 µM in data set [1] is 35%. For the same molecule, in data set [2], the Activity is on record as 82%. Further, in data set [3] (read-out: IC50), the IC50 was determined as 5.3 µM.

For `O=C(/C=C/c1ccc(O)c(O)c1)c1ccccc1`, the viability at 250 µM in data set [1] came to 4.3%. The Activity in data set [2] stood at 90%. Besides, the IC50 in data set [3] (read-out: IC50) is 53 µM.

Regarding `O=C(/C=C/c1ccccc1O)c1ccccc1`, in data set [1], the viability at 250 µM was 3%. In data set [2], the Activity is recorded as -0.6%. For the same molecule, the IC50 result in data set [3] is on record as “Not Active”.

In the case of `O=C(/C=C/c1ccc(O)c(O)c1)c1cc(O)cc(O)c1`, in data set [1], the viability at 250 µM is 26%. For the same molecule, the Activity in data set [2] came out at 84%. Besides, in data set [3] (read-out: IC50), the IC50 turned out to be 6.5 µM.

On to `O=C(/C=C/c1ccc(O)c(O)c1)c1ccc(O)c(O)c1O`, for which, in data set [1], the viability at 250 µM came to 118%. The Activity in data set [2] is reported as 92%. In addition, the IC50 in data set [3] (read-out: IC50) worked out at 1.2 µM.

For `O=C(/C=C/c1ccc(O)c(O)c1)c1ccc(O)c(O)c1`, the viability at 250 µM in data set [1] worked out at 40%. Besides, the Activity in data set [2] came out at 77%. In data set [3] (read-out: IC50), the IC50 was 3 µM.

With `O=C(/C=C/c1ccccc1)c1cccc(O)c1`, the viability at 250 µM in data set [1] stood at 5.9%. Also, the Activity in data set [2] is on record as 0.2%. For the same molecule, in data set [3], the IC50 result is given as “Not Active”.

On to `O=C(/C=C/c1ccc(O)c(O)c1)c1ccc(O)cc1`, for which, in data set [1], the viability at 250 µM was found to be 28%. In addition, the Activity in data set [2] came to 42%. Besides, the IC50 in data set [3] (read-out: IC50) turned out to be 4.3 µM.

`O=C(/C=C/c1ccc(O)c(O)c1)c1c(O)cccc1O`: the viability at 250 µM in data set [1] is 28%. For the same molecule, in data set [2], the Activity was determined as 90%. The IC50 in data set [3] (read-out: IC50) stood at 35 µM.

For the molecule `O=C(/C=C/c1cccc(O)c1O)c1ccc(O)c(O)c1`, in data set [1], the viability at 250 µM stood at 46%. Moreover, the Activity in data set [2] is on record as 70%. In addition, in data set [3] (read-out: IC50), the IC50 was found to be 93 µM.

On to `O=C(/C=C/c1cc(O)ccc1O)c1ccc(O)c(O)c1`, for which, in data set [1], the viability at 250 µM is 70%. Besides, the Activity in data set [2] was determined as 86%. The IC50 in data set [3] (read-out: IC50) is 8.6 µM.

`O=C(/C=C/c1ccc(O)c(O)c1O)c1ccc(O)c(O)c1O`: the viability at 250 µM in data set [1] turned out to be 91%. In addition, the Activity in data set [2] came out at 82%. Besides, the IC50 in data set [3] (read-out: IC50) was determined as 5.5 µM.

With `O=C(/C=C/c1ccc(O)c(O)c1O)c1ccc(O)c(O)c1`, the viability at 250 µM in data set [1] is 51%. In addition, the Activity in data set [2] was found to be 57%. Further, the IC50 in data set [3] (read-out: IC50) was 18 µM.

Regarding `O=C(/C=C/c1ccccc1)c1ccc(O)cc1O` [2',4'-DIHYDROXYCHALCONE], the viability at 250 µM in data set [1] was 3.9%. The Activity in data set [2] is -3%. In addition, in data set [3], the IC50 result is reported as “Not Active”.

Consider `O=C(/C=C/c1ccccc1)c1ccccc1O` [2'-HYDROXYCHALCONE], for which, in data set [1], the viability at 250 µM is 1.7%. For the same molecule, the Activity in data set [2] was determined as 6.7%. For the same molecule, the IC50 result in data set [3] is on record as “Not Active”.

`O=C(/C=C/c1ccccc1)c1ccc(O)cc1` [4'-HYDROXYCHALCONE]: in data set [1], the viability at 250 µM is 1.4%. Moreover, the Activity in data set [2] is -1.4%. For the same molecule, the IC50 entry in data set [3] is on record as “Not Active”.

As to `O=C(/C=C/c1ccc(O)cc1)c1ccccc1` [4-HYDROXYCHALCONE], in data set [1], the viability at 250 µM was determined as 0%. Besides, in data set [2], the Activity is on record as -9.1%. Moreover, the IC50 in data set [3] (read-out: IC50) worked out at 290 µM.

Take `O=C(/C=C/c1ccc(O)c(O)c1)c1ccc(O)cc1O` [BUTEIN]: in data set [1], the viability at 250 µM worked out at 71%. The Activity in data set [2] was 90%. Besides, the IC50 in data set [3] (read-out: IC50) was 1.3 µM.
